From ChEMBL document CHEMBL4017501, “Paralog Specificity Determines Subcellular Distribution, Action Mechanism, and Anticancer Activity of TRAP1 Inhibitors” (J Med Chem, 2017)

Tests used:
[1] = Cytotoxicity against human corneal cells assessed as reduction in cell viability at 5 to 20 uM after 24 hrs by MTT assay; type: cell-based
Procedure, shortened: (§1)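 Corneal cells kept in corneal medium; hepatocytes isolated from 8-week-old BALB/c mice and kept in M199/EBSS with 10% FBS. Cells given a range of drug concentrations for 24 h. MTT absorbance read at 595 nm and normalized to DMSO; two independent experiments in duplicate, mean ± SEM.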

Hepatocyte = assay: Cytotoxicity against mouse primary hepatocytes assessed as reduction in cell viability at 5 to 20 uM after 24 hrs by MTT assay; type: cell-based; procedure, shortened: as §1
HeLa [2] = assay: Induction of apoptosis in human HeLa cells assessed as live cells at 20 uM after 24 hrs by Annexin V-FITC/propidium iodide staining based flow cytometry (reference value: 90.1%); type: functional
HeLa [3] = assay: Induction of apoptosis in human HeLa cells assessed as early apoptotic cells at 20 uM after 24 hrs by Annexin V-FITC/propidium iodide staining based flow cytometry (reference value: 3.9%); type: functional
HeLa [4] = assay: Induction of apoptosis in human HeLa cells assessed as late apoptotic cells at 20 uM after 24 hrs by Annexin V-FITC/propidium iodide staining based flow cytometry (reference value: 5.3%); type: functional
HeLa [5] = assay: Induction of apoptosis in human HeLa cells assessed as necrotic cells at 20 uM after 24 hrs by Annexin V-FITC/propidium iodide staining based flow cytometry (reference value: 0.7%); type: functional
PC-3 [6] = assay: Induction of apoptosis in human PC3 cells assessed as live cells at 20 uM after 24 hrs by Annexin V-FITC/propidium iodide staining based flow cytometry (reference value: 97.4%); type: functional
PC-3 [7] = assay: Induction of apoptosis in human PC3 cells assessed as early apoptotic cells at 20 uM after 24 hrs by Annexin V-FITC/propidium iodide staining based flow cytometry (reference value: 0.7%); type: functional
PC-3 [8] = assay: Induction of apoptosis in human PC3 cells assessed as late apoptotic cells at 20 uM after 24 hrs by Annexin V-FITC/propidium iodide staining based flow cytometry (reference value: 1.5%); type: functional
PC-3 [9] = assay: Induction of apoptosis in human PC3 cells assessed as necrotic cells at 20 uM after 24 hrs by Annexin V-FITC/propidium iodide staining based flow cytometry (reference value: 0.2%); type: functional
[10] = target: T1, Heat shock protein 75 kDa, mitochondrial (Homo sapiens, UniProt Q12931); assay: Inhibition of FITC3-labeled PU-H71 binding to recombinant human N-terminal His6-tagged TRAP1 (60 to 561 residues) expressed in Escherichia coli BL21(DE3) after 24 hrs by fluorescence polarization assay
T1 sequence (Q12931 whole entry): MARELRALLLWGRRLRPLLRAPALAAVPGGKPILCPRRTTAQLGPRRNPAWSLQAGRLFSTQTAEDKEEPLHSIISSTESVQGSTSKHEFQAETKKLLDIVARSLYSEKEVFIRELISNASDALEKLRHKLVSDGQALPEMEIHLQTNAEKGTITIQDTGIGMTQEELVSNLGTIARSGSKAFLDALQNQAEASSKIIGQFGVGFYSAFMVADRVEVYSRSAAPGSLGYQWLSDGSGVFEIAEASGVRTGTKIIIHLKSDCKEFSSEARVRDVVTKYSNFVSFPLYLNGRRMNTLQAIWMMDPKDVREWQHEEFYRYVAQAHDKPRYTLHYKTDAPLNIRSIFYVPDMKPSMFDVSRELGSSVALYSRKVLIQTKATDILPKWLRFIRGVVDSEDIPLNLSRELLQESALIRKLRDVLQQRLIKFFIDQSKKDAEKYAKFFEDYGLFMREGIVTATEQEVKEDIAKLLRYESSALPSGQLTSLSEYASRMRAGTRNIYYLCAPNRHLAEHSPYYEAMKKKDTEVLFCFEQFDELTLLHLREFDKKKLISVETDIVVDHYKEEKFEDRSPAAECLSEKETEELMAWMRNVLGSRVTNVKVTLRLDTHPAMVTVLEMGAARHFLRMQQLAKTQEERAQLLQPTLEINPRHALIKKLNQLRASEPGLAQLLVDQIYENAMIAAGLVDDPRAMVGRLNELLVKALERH
Procedure, shortened: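 Recombinant TRAP1 (100 nM) incubated with 10 nM 1-FITC3 probe and varying inhibitor concentrations for 24 h at 4 °C. Buffer: PBS-type salts with 1 mM DTT, 2 mM MgCl2, 0.1 mg/mL BSA, 0.05% NP40, pH 7.3. Polarization (mP) scaled to maximum and minimum values; mean ± SEM of two independent experiments.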

[11] = target: Heat shock protein HSP 90-alpha (Homo sapiens, UniProt P07900); assay: Inhibition of FITC3-labeled PU-H71 binding to recombinant HSP90alpha (unknown origin) after 24 hrs by fluorescence polarization assay

Compound	Activity [1]	Activity (Hepatocyte)	Activity (HeLa [2]) [%]	Activity (HeLa [3]) [%]	Activity (HeLa [4]) [%]	Activity (HeLa [5]) [%]	Activity (PC-3 [6]) [%]	Activity (PC-3 [7]) [%]	Activity (PC-3 [8]) [%]	Activity (PC-3 [9]) [%]	IC50 [10] [µM]	IC50 [11] [µM]
CCNC(=O)c1noc(-c2cc(C(C)C)c(O)cc2O)c1-c1ccc(CN2CCOCC2)cc1 [LUMINESPIB]	Toxic	Toxic	83	7.5	8.6	0.9	93.5	0.7	5	0.9		
Nc1nc(Cl)c2cnc(Cc3ccc4c(c3)OCO4)n2n1											> 10	> 10
